In ChEMBL document CHEMBL3414541, “Discovery of new thienopyrimidinone derivatives displaying antimalarial properties toward both erythrocytic and hepatic stages of Plasmodium” (Eur J Med Chem, 2015):
The source made the active and inactive calls. The calls are words filed in the database; no cut-off is given here.

Legend:
Plasmodium falciparum [1] = experiment: Antiplasmodial activity against multi-drug resistant Plasmodium falciparum K1 infected in human erythrocytes assessed as depolarization of mitochondrial membrane at IC50 after 20 mins by flow cytometric analysis; type: functional, organism-based
Plasmodium falciparum [2] = experiment: Antiplasmodial activity against multi-drug resistant Plasmodium falciparum K1 infected in human erythrocytes assessed as parasite growth inhibition after 72 hrs by SYBR Green I dye-based fluorescence assay; type: functional, organism-based
[3] = (§1) Cytotoxicity against human HepG2 cells assessed as cell viability after 72 hrs by MTT assay; type: cell-based; settings: HepG2 cells
Method in brief: (§2)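 Cells were kept in RPMI with 10% FBS. 5×10^3 cells/well were settled 24 h, then exposed to compound from DMSO (final <0.5%): CHO for 24 h, HepG2 for 72 h, in duplicate. Wells were checked for precipitate. MTT was added for 2 h at 37 °C, formazan dissolved in DMSO, and A570 read (630 nm reference). Viability is % of untreated cells; CC50 from non-linear regression, mean of three experiments.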

[4] = Selectivity index, ratio of CC50 for human HepG2 cells to IC50 for multi-drug resistant Plasmodium falciparum K1 infected in human erythrocytes
Plasmodium yoelii = experiment: Antiplasmodial activity against liver stage of Plasmodium yoelii 17X NL sporozoites infected in human HepG2 cells expressing CD81 after 48 hrs by DAPI staining-based immunofluorescence analysis; type: functional, organism-based; settings: HepG2, 48 h
Method in brief: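 HepG2/CD81 cells were grown in D-MEM with 10% FBS. 25×10^3 cells/well went on collagen-coated wells; after 24 h they received compound and 5000 P. yoelii sporozoites together, then were spun 900 × g for 10 min at 4 °C. Treatment was renewed at 3 h and 24 h. At 48 h cells were methanol-fixed, stained with anti-HSP70 immunofluorescence, and parasites counted by microscopy. IC50 is 50% fewer parasites than in 0.5% DMSO controls.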

[5] = Cytotoxicity against human HepG2 cells expressing CD81 assessed as cell viability after 72 hrs by CellTiter-glo assay; type: cell-based
[6] = Selectivity index, ratio of CC50 for human HepG2 cells expressing CD81 to IC50 for liver stage of Plasmodium yoelii 17X NL sporozoites infected in human HepG2 cells expressing CD81; type: functional
[7] = Inhibition of Plasmodium falciparum DHFR after 48 hrs
Method in brief: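 Recombinant S. cerevisiae whose own DHFR is replaced by the P. falciparum DHFR domain was used. 1×10^4 cells were grown in YEPD with compound from DMSO (final <0.5%) at 30 °C for 48 h, in duplicate. Growth was read as A660. IC50 (50% growth inhibition) came from non-linear regression.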

HepG2 = experiment: as §1; type: cell-based; settings: hepg2, 72 h; method in brief: as §2
Salmonella typhimurium [8] = experiment: Mutagenicity in Salmonella typhimurium TA100 at 2.5 mM after 1 hr by Ames test in absence of S9 fraction; type: toxicity, organism-based; settings: salmonella enterica subsp. enterica serovar typhimurium, 2500 µM
Method in brief: (§3)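 Tester strains were grown overnight in nutrient broth. 0.1 mL culture was incubated 1 h at 37 °C with shaking with compound (2.5–25 mM DMSO solutions), with or without 4% S9 mix. Top agar was added and the mix plated on Vogel-Bonner agar. Revertants were counted after 48 h at 37 °C in the dark. A twofold rise over spontaneous revertants counts as mutagenic.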

Salmonella typhimurium [9] = experiment: Mutagenicity in Salmonella typhimurium TA97A at 2.5 mM after 1 hr by Ames test in absence of S9 fraction; type: toxicity, organism-based; settings: salmonella enterica subsp. enterica serovar typhimurium, 2500 µM; method in brief: as §3
Plasmodium falciparum [10] = experiment: Antiplasmodial activity against multi-drug resistant Plasmodium falciparum K1 infected in human erythrocytes assessed as parasite growth inhibition after 72 hrs by SYBR Green I dye-based fluorescence assay in presence of ascorbic acid; type: functional, organism-based; settings: K1, 72 h
Method in brief: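 Same SYBR Green I 72 h growth assay on the K1 strain (2% haematocrit, 1% parasitaemia, 37 °C, 6% CO2/14% O2/80% N2, DMSO <0.5%), with 800 µM ascorbic acid in the medium as radical trap. Duplicates; artesunate as positive control; IC50 derived.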

[11] = Plasmodium falciparum, K1, 72 h, read-out: IC50

| SMILES | IC50 (Plasmodium falciparum [2]; [11]) | CC50 at 72 h [3] | further results |
| --- | --- | --- | --- |
| Cc1ccc(-c2cc3nc(NC(C)C)[nH]c(=O)c3s2)cc1 |  |  | Activity (Plasmodium falciparum [1]): inactive |
| Cc1ccc(-c2csc3c(=O)[nH]c(NC(C)(C)C)nc23)cc1 | > 5 µM | 1.4 µM |  |
| Cc1ccc(-c2ccc3c(=O)[nH]c(NC(C)(C)C)nc3c2)cc1 | > 5 µM | 0.98 µM | Ratio CC50/IC50 [4]: <5.1 |
| Cc1cccc(-c2cc3nc(NC(C)(C)C)[nH]c(=O)c3s2)c1 | 3.6 µM | 14.1 µM | Ratio CC50/IC50 [4]: 3 |
| COc1cc(NC(C)CCCN)c2ncccc2c1 (stereo unspecified) [PRIMAQUINE] |  |  | IC50 (Plasmodium yoelii): 1.16 µM; CC50 at 72 h [5]: 6.1 µM; Ratio CC50/IC50 [6]: 5.3 |
| CC(C)Nc1nc2c(-c3ccc(Br)cc3)csc2c(=O)[nH]1 | > 5 µM | 6.5 µM |  |
| COc1ccc(-c2cc3nc(NC(C)C)[nH]c(=O)c3s2)cc1 | 0.5 µM | 27.1 µM | Ratio CC50/IC50 [4]: 136 |
| CC(C)(C)Nc1nc2ccsc2c(=O)[nH]1 | > 5 µM | 8.4 µM |  |
| CC1(C)N=C(N)N=C(N)N1c1ccc(Cl)cc1 [CYCLOGUANIL] |  |  | IC50 [7]: 5 µM |
| CCCCCNc1nc2cc(-c3ccc(C)cc3)sc2c(=O)[nH]1 | > 5 µM | 4.2 µM |  |
| Cc1ccc(-c2cc3nc(N)[nH]c(=O)c3s2)cc1 |  |  | IC50 (Plasmodium falciparum [2]): ND(Insoluble); CC50 (HepG2): ND(Insoluble) |
| C[C@H]1c2cccc(O)c2C(=O)C2=C(O)[C@]3(O)C(=O)C(C(N)=O)=C(O)[C@@H](N(C)C)[C@@H]3[C@@H](O)[C@@H]21.O [DOXYCYCLINE] |  |  | Ratio CC50/IC50 [4]: 4 |
| CCCCN(CCCC)c1nc2cc(-c3ccc(C)cc3)sc2c(=O)[nH]1 |  |  | IC50 (Plasmodium falciparum [2]): ND(Insoluble); CC50 (HepG2): ND(Insoluble) |
| Cc1ccc(-c2cc3nc(NCc4ccccc4Cl)[nH]c(=O)c3s2)cc1 | > 5 µM | 32.6 µM |  |
| CC(C)(C)Nc1nc2cc(-c3ccc(F)cc3)sc2c(=O)[nH]1 | > 5 µM | 5.1 µM |  |
| CC(C)(C)Nc1nc2cc(-c3ccc(Br)cc3)sc2c(=O)[nH]1 | > 5 µM | 1.4 µM |  |
| Cc1ccc(-c2cc3nc(NC(C)(C)C)[nH]c(=O)c3s2)cc1 |  |  | Activity (Plasmodium falciparum [1]): inactive |
| CCN(CC)c1nc2cc(-c3ccc(C)cc3)sc2c(=O)[nH]1 |  |  | IC50 (Plasmodium falciparum [2]): ND(Insoluble); CC50 (HepG2): ND(Insoluble) |
| CC(C)Nc1nc2ccsc2c(=O)[nH]1 | > 5 µM | 23.9 µM |  |
| [N-]=[N+]=[N-].[Na+] [SODIUM AZIDE] |  |  | Activity (Salmonella typhimurium [8]): Toxic; Activity (Salmonella typhimurium [9]): Toxic |
| CCCCCCCNc1nc2cc(-c3ccc(C)cc3)sc2c(=O)[nH]1 | > 5 µM | 6.8 µM |  |
| CC(C)(C)Nc1nc2c(-c3ccc(F)cc3)csc2c(=O)[nH]1 | > 5 µM | 2.3 µM |  |
| CCCCN(C)c1nc2cc(-c3ccc(C)cc3)sc2c(=O)[nH]1 | > 5 µM | 3 µM |  |
| C[C@@H]1CC[C@H]2[C@@H](C)C(=O)O[C@@H]3O[C@@]4(C)CC[C@@H]1[C@]32OO4 [ARTEMISININ] |  |  | IC50 (Plasmodium yoelii): > 10 µM; CC50 at 72 h [5]: > 10 µM |
| CCCNc1nc2cc(-c3ccc(C)cc3)sc2c(=O)[nH]1 | > 5 µM | > 62.5 µM |  |
| C[C@H]1[C@H](OC(=O)CCC(=O)O)O[C@@H]2O[C@@]3(C)CC[C@H]4[C@H](C)CC[C@@H]1[C@@]24OO3 [ARTESUNATE] |  |  | IC50 (Plasmodium falciparum [10]): 0.7 µM |
